Series [1] deals with human TRPC5. The note with it: calcium flux assay; cited from earlier work.
For series [2], the system named is human TRPC5. The following applies: whole-cell manual patched clamp assay; cited from earlier work.
Series [3] concerns wide range of molecular targets including ion channels (TRPV, TRPM), receptors (dopamine D1 and D2, NMDA, TNF-α) and enzymes (acetylcholinesterase, tyrosine …). The note with it: patch clamp assay; cited from earlier work. (In patch-clamp work, channel activity is measured electrically.)
The conditions of series [4]: in vivo studies; cited from earlier work.
For series [5], the target named is T1, TRPC5 (Rattus norvegicus, UniProt Q8VD38).
T1 sequence (Q8VD38 1-974): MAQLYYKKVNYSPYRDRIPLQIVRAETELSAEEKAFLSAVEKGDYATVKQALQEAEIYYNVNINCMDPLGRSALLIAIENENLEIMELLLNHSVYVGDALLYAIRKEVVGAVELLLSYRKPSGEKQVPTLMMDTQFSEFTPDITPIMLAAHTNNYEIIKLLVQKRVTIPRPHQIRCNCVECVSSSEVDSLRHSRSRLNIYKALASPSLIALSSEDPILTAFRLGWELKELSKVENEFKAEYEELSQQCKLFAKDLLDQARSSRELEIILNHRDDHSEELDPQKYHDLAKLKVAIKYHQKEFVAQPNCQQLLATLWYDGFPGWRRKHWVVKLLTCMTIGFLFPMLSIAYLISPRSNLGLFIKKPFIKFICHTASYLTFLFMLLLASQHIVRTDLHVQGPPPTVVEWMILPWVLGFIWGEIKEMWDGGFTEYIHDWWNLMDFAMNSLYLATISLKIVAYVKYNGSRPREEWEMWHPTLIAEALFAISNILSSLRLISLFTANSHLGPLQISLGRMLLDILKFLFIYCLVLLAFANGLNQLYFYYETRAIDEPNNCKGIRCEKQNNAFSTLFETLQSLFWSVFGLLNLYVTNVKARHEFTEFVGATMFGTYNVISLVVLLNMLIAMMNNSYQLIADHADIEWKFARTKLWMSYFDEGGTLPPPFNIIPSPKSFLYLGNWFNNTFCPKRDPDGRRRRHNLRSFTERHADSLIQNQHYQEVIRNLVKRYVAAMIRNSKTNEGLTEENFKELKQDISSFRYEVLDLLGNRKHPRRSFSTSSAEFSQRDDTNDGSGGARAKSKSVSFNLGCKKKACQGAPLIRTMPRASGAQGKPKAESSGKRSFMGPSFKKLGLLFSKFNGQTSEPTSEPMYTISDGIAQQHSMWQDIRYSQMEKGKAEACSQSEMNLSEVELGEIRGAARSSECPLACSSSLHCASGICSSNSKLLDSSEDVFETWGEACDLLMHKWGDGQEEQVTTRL
Kind of series: In vitro autoradiography study of the rat brain. The format is binding, Sprague Dawley rats.

Series [6] is described as follows: LogD7.4 measurement, shake flask method. It counts as physicochemical. The following applies: n-octanol / PBS pH 7.4, n = 3.
Series [7] in a line: Solubility of the radiotracer in dose formulation. The format is physicochemical.
The nature of series [8]: Ex vivo biodistribution study. It counts as in vivo, Sprague Dawley rats. The following applies: for Tracer uptake, Blood / Tracer uptake, Brain / Tracer uptake, Fat / Tracer uptake, Heart / Tracer uptake, Kidney / Tracer uptake, Lung / Tracer uptake, Muscle / Tracer uptake, Pancreas / Tracer uptake, Small intestine / Tracer uptake, Spleen / Tracer uptake, Thymus / Tracer uptake, Liver: iv, n = 4.

Series [9] concerns the target T2, TRPC5 (Mus musculus, UniProt Q9QX29).
T2 sequence (Q9QX29 1-975): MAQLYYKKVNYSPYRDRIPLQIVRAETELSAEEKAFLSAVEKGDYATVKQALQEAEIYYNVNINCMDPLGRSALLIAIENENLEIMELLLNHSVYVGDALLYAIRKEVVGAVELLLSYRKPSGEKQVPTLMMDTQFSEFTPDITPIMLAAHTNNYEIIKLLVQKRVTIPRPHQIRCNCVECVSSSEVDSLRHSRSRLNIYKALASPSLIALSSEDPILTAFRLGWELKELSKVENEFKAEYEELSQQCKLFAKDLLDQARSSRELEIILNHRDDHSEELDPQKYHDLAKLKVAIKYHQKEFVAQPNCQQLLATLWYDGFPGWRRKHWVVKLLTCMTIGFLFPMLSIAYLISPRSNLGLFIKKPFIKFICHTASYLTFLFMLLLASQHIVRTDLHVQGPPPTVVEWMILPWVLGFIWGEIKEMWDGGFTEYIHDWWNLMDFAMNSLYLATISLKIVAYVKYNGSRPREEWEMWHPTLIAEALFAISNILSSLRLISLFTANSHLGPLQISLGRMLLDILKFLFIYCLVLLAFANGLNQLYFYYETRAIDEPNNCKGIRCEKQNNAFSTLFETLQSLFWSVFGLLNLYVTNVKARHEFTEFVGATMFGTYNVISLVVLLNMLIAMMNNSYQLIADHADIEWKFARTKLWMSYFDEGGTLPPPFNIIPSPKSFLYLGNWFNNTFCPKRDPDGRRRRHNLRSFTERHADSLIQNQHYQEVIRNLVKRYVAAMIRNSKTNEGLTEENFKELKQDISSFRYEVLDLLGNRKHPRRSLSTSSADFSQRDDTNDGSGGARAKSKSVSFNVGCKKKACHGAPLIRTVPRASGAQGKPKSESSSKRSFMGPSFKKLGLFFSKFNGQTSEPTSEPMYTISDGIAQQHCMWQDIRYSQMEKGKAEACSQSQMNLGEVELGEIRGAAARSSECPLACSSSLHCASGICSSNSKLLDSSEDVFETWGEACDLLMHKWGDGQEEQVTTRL
It counts as in vivo, 129S1/SvImJ mice. The note with it: 129S1/SvImJ wild-type mice.

The subject of series [10] is TRPC5. It counts as in vivo, 129S1/SvImJ mice. The following applies: 129S1/SvImJ TRPC5 knockout mice.
Series [11] deals with TRPC5. The experiment in a line: MicroPET brain study of the nonhuman primate. The format is in vivo, cynomolgus macaques. Put shortly: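 Adult male cynomolgus macaques (9–10 kg), two tracer scans in each of two animals; fasted 12 h, ketamine (10–20 mg kg−1) plus glycopyrrolate ([…]) i.m., intubated, 0.8–2.0% isoflurane/oxygen. Venous catheter; 10 min positioning and 45 min attenuation transmission scans. IV bolus ~0.35 GBq (injected mass ~4.2 μg); 0–120 min dynamic scan (3×1, 4×2, 3×3, 20×5 min frames).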

Here are results for 3 compounds from publication PMC9918595 (Molecular imaging and biology, 2022).

The IC50 is the point on the concentration scale where inhibition reaches its midpoint.

Where “and” joins values, the source holds several entries; their conditions need not be identical. Equal entries are not always repeated. Entries after “also recorded” stand apart in the source; their conditions may differ. Where two headings read alike, the source gives them in different places.

As to `Cn1c(=O)n(CCCO)c(=O)c2c1nc(Oc1cccc(Cl)c1)n2Cc1ccc(Cl)cc1` [HC070], the IC50 with human TRPC5 [1] is 9.3 nM. The IC50 with human TRPC5 [2] is 0.52 nM. In addition, the “selectivity over a wide range of molecular targets” value in series [3] was “at least 400 fold”. In series [4], the “anxiolytic and antidepressant function” value was “carries anxiolytic and antidepressant function”; the oral bioavailability entry is recorded as “orally bioavailable”.

Consider `Cn1c(=O)n(CCCO)c(=O)c2c1nc(Oc1cccc(OC(F)(F)F)c1)n2Cc1ccc(Cl)cc1` [HC608], for which, at TRPC5 [5] (cold blocker at 1 μM), the “blocking of [^11C]HC070 binding in rat brain sections” value is “significantly reduced binding; also recorded: able to reduce the radioactivity signal in the tissue slides very well; also recorded: significantly blocked”.

Consider `[11CH3]n1c(=O)n(CCCO)c(=O)c2c1nc(Oc1cccc(Cl)c1)n2Cc1ccc(Cl)cc1` [[^11C]HC070], for which the logD7.4 in series [6] is recorded as 1.08 ± 0.04. Moreover, the solubility entry in [7] (dose formulation, ethanol/saline) is “good solubility; also recorded: improved solubility in ethanol/saline medium”. In series [7] (dose solution without Kolliphor HS15), the “residue retaining inside surface of a glass vial or a syringe” value was “little percentage of retaining was detected”. In series [8] (SD rats, 5 min/60 min), the “brain uptake ratio from 5 min to 60 min” value was 4.5. Besides, in series [8] (SD rats, 5 min post injection), the “Tracer uptake, Blood” value amounted to 0.13±0.02 %I.D./gram; the “Tracer uptake, Brain” value amounted to 0.47±0.10 %I.D./gram; the “Tracer uptake, Fat” value is recorded as 0.07±0.02 %I.D./gram; the “Tracer uptake, Heart” value is 0.94±0.12 %I.D./gram. In addition, in series [8] (SD rats, 5 min post injection), the “Tracer uptake, Kidney” value amounted to 1.28±0.28 %I.D./gram; the “Tracer uptake, Lung” value is recorded as 0.72±0.07 %I.D./gram; the “Tracer uptake, Muscle” value amounted to 0.12±0.01 %I.D./gram; the “Tracer uptake, Pancreas” value stood at 1.33±0.30 %I.D./gram. Moreover, in series [8] (SD rats, 5 min post injection), the “Tracer uptake, Small intestine” value was determined as 1.16±0.11 %I.D./gram; the “Tracer uptake, Spleen” value was 0.73±0.17 %I.D./gram; the “Tracer uptake, Thymus” value was 0.47±0.08 %I.D./gram. In series [8] (SD rats, 30 min post injection), the “Tracer uptake, Blood” value amounted to 0.12±0.02 %I.D./gram; the “Tracer uptake, Brain” value amounted to 0.18±0.01 %I.D./gram; the “Tracer uptake, Fat” value is 0.31±0.09 %I.D./gram; the “Tracer uptake, Heart” value amounted to 0.33±0.03 %I.D./gram. In series [8] (SD rats, 30 min post injection), the “Tracer uptake, Kidney” value is 0.46±0.03 %I.D./gram; the “Tracer uptake, Liver” value stood at 1.70±0.18 %I.D./gram; the “Tracer uptake, Lung” value worked out at 0.41±0.07 %I.D./gram; the “Tracer uptake, Muscle” value was determined as 0.17±0.02 %I.D./gram. In addition, in series [8] (SD rats, 30 min post injection), the “Tracer uptake, Pancreas” value is 0.47±0.01 %I.D./gram; the “Tracer uptake, Small intestine” value is reported as 3.01±0.23 %I.D./gram; the “Tracer uptake, Spleen” value is 0.20±0.02 %I.D./gram; the “Tracer uptake, Thymus” value is 0.24±0.02 %I.D./gram. In addition, in [8] (SD rats, 60 min post injection), the “Tracer uptake, Blood” value is listed as 0.12±0.01 %I.D./gram; the “Tracer uptake, Brain” value is recorded as 0.09±0.02 %I.D./gram; the “Tracer uptake, Fat” value is on record as 0.35±0.12 %I.D./gram; the “Tracer uptake, Heart” value was determined as 0.20±0.03 %I.D./gram. Moreover, in series [8] (SD rats, 60 min post injection), the “Tracer uptake, Kidney” value is 0.33±0.05 %I.D./gram; the “Tracer uptake, Liver” value is 1.88±0.13 %I.D./gram; the “Tracer uptake, Lung” value was 0.23±0.07 %I.D./gram; the “Tracer uptake, Muscle” value stood at 0.13±0.02 %I.D./gram. Besides, in series [8] (SD rats, 60 min post injection), the “Tracer uptake, Pancreas” value amounted to 0.33±0.06 %I.D./gram; the “Tracer uptake, Small intestine” value worked out at 3.01±1.71 %I.D./gram; the “Tracer uptake, Spleen” value was 0.13±0.01 %I.D./gram; the “Tracer uptake, Thymus” value came out at 0.13±0.03 %I.D./gram. For the same compound, the clearance from plasma entry in series [8] (rats, ex vivo distribution) is “cleared from plasma primarily through hepatobiliary metabolism”. In addition, the “regional accumulation in rat brain sections” value on TRPC5 [5] (1.11 MBq/slide, room temperature, 30 min) is “highest accumulation in the TRPC5-enriched colliculus, striatum, cortex, and thalamus regions”. At TRPC5 [5] (autoradiography with HC608 block), the “binding specificity in rat brain sections” value was “specifically binds TRPC5 sites in rat brain sections”. In addition, the “time of peak brain uptake” value at TRPC5 [9] is listed as ~ 1.0 min. Further, the “peak brain uptake (SUV)” value on TRPC5 [9] (iv, 0-60 min dynamic PET, n = 3) was 1.13 and ~ 1.13 and 1.13 ± 0.08. Also, in the series on TRPC5 [10], the “time of peak brain uptake” value is ≤ 2 min. The “regional brain uptake, prefrontal cortex (SUV)” value in the series on TRPC5 [11] (macaque, highest regional radioactivity) was 2.88. Moreover, the “fold higher brain uptake compared with [^11C]HC608” value in the series on TRPC5 [11] (macaque, initial time (5 min), average) worked out at 2.4 fold. The “time of maximum brain uptake post-injection” value with TRPC5 [11] (male cynomolgus macaque) fell in the range of 3 to 5 min. The “maximum total brain uptake (SUV)” value in the series with TRPC5 [11] (male cynomolgus macaque, iv, 0-120 min dynamic PET) was ~ 2.2 and 2.2.
